Assay [1] concerns Nakaseomyces glabratus. Nature of the assay: Susceptibility of polyene-resistant Candida glabrata 21229 isolate by disk diffusion method. Format: functional. An outline of the steps: (§1)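 Disk diffusion on Casitone agar (pH 7.2, chloramphenicol 0.5 g/liter) with drug tablets. Tablet drug contents: voriconazole 1 μg, itraconazole 8 μg, amphotericin B/miconazole/clotrimazole 10 μg, fluconazole/ketoconazole 15 μg, nystatin 50 μg. Read-out is growth inhibition zone diameter (mm), mean of triplicates. Isolates were compared by Wilcoxon-Mann-Whitney test, unilateral α = 0.05.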
In general terms: A growth-free zone around the sample is the usual read-out of agar diffusion tests.

Assay [2] concerns Nakaseomyces glabratus. As to the kind of experiment: Antimicrobial activity against Candida glabrata 21231 isolate by E-test. Format: functional.
Assay [3] deals with Nakaseomyces glabratus. Nature of the assay: Susceptibility of polyene-resistant Candida glabrata 21229 isolate at 10 ug by disk diffusion method. Format: functional. To be noted: read-out: IZ. An outline of the steps: as §1
The test system of assay [4] is Nakaseomyces glabratus. Nature of the assay: Susceptibility of Candida glabrata 21229F34 isolate with URA3 by disk diffusion method. Format: functional.
For assay [5], the system named is Nakaseomyces glabratus. As to the kind of experiment: Susceptibility of Candida glabrata 21229C218 isolate expressing ERG6 gene by disk diffusion method. Format: functional. An outline of the steps: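 Complemented ura3 derivative carrying a plasmid-borne ERG6 copy was selected on selective medium. Amphotericin B susceptibility was tested by disk diffusion on Casitone agar (pH 7.2) with Neosensitab tablets. Read-out is the growth-inhibition zone diameter in mm.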

The test system of assay [6] is Nakaseomyces glabratus. As to the kind of experiment: Antimicrobial activity against polyene-resistant Candida glabrata 21229 isolate by E-test. Format: functional.
The subject of assay [7] is Nakaseomyces glabratus. Nature of the assay: Susceptibility of Candida glabrata 21231 isolate at 10 ug by disk diffusion method. Format: functional. To be noted: read-out: IZ. An outline of the steps: (§2)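 Disk diffusion was run on Casitone agar (pH 7.2) with Neosensitab tablets. Tablets held 10 μg for amphotericin B, econazole, miconazole and clotrimazole, and 8 μg for itraconazole. Read-out is the inhibition-zone diameter in mm, as the mean of triplicates. Isolates were compared by Wilcoxon-Mann-Whitney test, unilateral α = 0.05.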

Assay [8] deals with Nakaseomyces glabratus. As to the kind of experiment: Susceptibility of polyene-resistant Candida glabrata 21229 isolate at 15 ug by disk diffusion method. Format: functional. To be noted: read-out: IZ. An outline of the steps:
as §1

Assay [9] concerns Nakaseomyces glabratus. Nature of the assay: Susceptibility of Candida glabrata 21231 isolate at 15 ug by disk diffusion method. Format: functional. To be noted: read-out: IZ. An outline of the steps: as §1
Assay [10] relates to Nakaseomyces glabratus. Nature of the assay: Susceptibility of Candida glabrata 21231 isolate at 50 ug by disk diffusion method. Format: functional, organism-based. An outline of the steps: as §1
The test system of assay [11] is Nakaseomyces glabratus. Nature of the assay: Susceptibility of polyene-resistant Candida glabrata 21229 isolate at 50 ug by disk diffusion method. Format: functional, organism-based. An outline of the steps:
as §1

The subject of assay [12] is Nakaseomyces glabratus. Nature of the assay: Susceptibility of polyene-resistant Candida glabrata 21229 isolate at 1 ug by disk diffusion method. Format: functional. An outline of the steps:
as §1

Assay [13] relates to Nakaseomyces glabratus. Nature of the assay: Growth inhibition of Candida glabrata 21231 isolate in YEPD agar plates at 4 mg/ml. Format: functional, organism-based. An outline of the steps: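 Dye susceptibility on YEPD agar plates with dye at increasing levels from 0.1 to 4 mg/ml. Inocula ranged from 2 × 10^6 to 2 × 10^2 cells. The read-out is the minimum dye concentration that inhibited growth of the same quantity of cells.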

Assay [14] relates to Nakaseomyces glabratus. As to the kind of experiment: Growth inhibition of polyene-resistant Candida glabrata 21229 isolate in YEPD agar plates at 4 mg/ml. Format: functional, organism-based.
The subject of assay [15] is Nakaseomyces glabratus. Nature of the assay: Susceptibility of polyene-resistant Candida glabrata 21229 isolate at 8 ug by disk diffusion method. Format: functional. To be noted: read-out: IZ. An outline of the steps:
as §1

Assay [16] deals with Nakaseomyces glabratus. As to the kind of experiment: Susceptibility of Candida glabrata 21231 isolate at 8 ug by disk diffusion method. Format: functional. To be noted: read-out: IZ. An outline of the steps:
as §2

≈ marks a conversion by molar mass, not a printed value. Calls of active or inactive are those of the source.

The MIC is the smallest concentration in the dilution series that meets the test's criterion for growth inhibition. Read a low MIC as a more susceptible organism.

With `C[C@@H]1[C@H](O)[C@@H](C)/C=C/C=C/C=C/C=C/C=C/C=C/C=C/[C@H](O[C@@H]2O[C@H](C)[C@@H](O)[C@H](N)[C@@H]2O)C[C@@H]2O[C@](O)(C[C@@H](O)C[C@@H](O)[C@H](O)CC[C@@H](O)C[C@@H](O)CC(=O)O[C@H]1C)C[C@H](O)[C@H]2C(=O)O` [AMPHOTERICIN B], the “inhibition zone (IZ)” value in assay [1] came out at 16 mm; in [4], 16 mm; in assay [5], 30 mm. Moreover, the MIC in assay [2] was 0.029 µg/mL (≈ 0.0314 µM); in assay [6], 1.3 µg/mL (≈ 1.41 µM). The zone of inhibition at 10 µg/disc in assay [3] came to 13 mm; in [7], 34 mm.
As to `CC(=O)N1CCN(c2ccc(OCC3COC(Cn4ccnc4)(c4ccc(Cl)cc4Cl)O3)cc2)CC1` (stereo not drawn) [KETOCONAZOLE], the MIC in [2] is 0.136 µg/mL (≈ 0.256 µM); in assay [6] it was 0.034 µg/mL (≈ 0.064 µM). In addition, the values for the zone of inhibition at 15 µg/disc in assay [8] and in assay [9] were 50 mm and 24 mm, respectively.
With `Clc1ccc(COC(Cn2ccnc2)c2ccc(Cl)cc2Cl)c(Cl)c1` (stereo not drawn) [MICONAZOLE], the zone of inhibition at 10 µg/disc in assay [3] turned out to be 30 mm; in assay [7], 18 mm.
For `Clc1ccccc1C(c1ccccc1)(c1ccccc1)n1ccnc1` [CLOTRIMAZOLE] the same measures were 40 mm and 26 mm.
For NYSTATIN, the results for the inhibition zone (IZ) in assay [10] and in assay [11] were 34 mm and 16 mm, respectively.
Consider `OC(Cn1cncn1)(Cn1cncn1)c1ccc(F)cc1F` [FLUCONAZOLE], for which the MIC was 3.7 µg/mL (≈ 12.1 µM) in assay [2] and 1 µg/mL (≈ 3.27 µM) in assay [6]. In addition, the zone of inhibition at 15 µg/disc stood at 50 mm in assay [8] and 20 mm in [9].
For the compound `CC[C@H](C)C[C@H](C)CCCCCCCCC(=O)N[C@H]1C[C@@H](O)[C@@H](NCCN)NC(=O)[C@@H]2[C@@H](O)CCN2C(=O)[C@H]([C@H](O)CCN)NC(=O)[C@H]([C@H](O)[C@@H](O)c2ccc(O)cc2)NC(=O)[C@@H]2C[C@@H](O)CN2C(=O)[C@H]([C@@H](C)O)NC1=O` [CASPOFUNGIN], the MIC in assay [2] worked out at 0.023 µg/mL (≈ 0.021 µM); in [6] it was 0.024 µg/mL (≈ 0.022 µM).
For `C[C@@H](c1ncncc1F)[C@](O)(Cn1cncn1)c1ccc(F)cc1F` [VORICONAZOLE], the MIC turned out to be 0.125 µg/mL (≈ 0.358 µM) in assay [2] and 0.047 µg/mL (≈ 0.135 µM) in [6]. In addition, the zone of inhibition at 1 µg/disc in [12] (Nakaseomyces glabratus, 21229, read-out: IZ) was 43 mm; in assay [12] (read-out: IZ) it was 43 mm.
Regarding `Nc1c(/N=N/c2ccc(-c3ccc(/N=N/c4cc(S(=O)(=O)O)c5ccccc5c4N)cc3)cc2)cc(S(=O)(=O)O)c2ccccc12`, the outcome in assay [13] and in assay [14] was inactive.
Regarding `CCC(C)n1ncn(-c2ccc(N3CCN(c4ccc(OCC5COC(Cn6cncn6)(c6ccc(Cl)cc6Cl)O5)cc4)CC3)cc2)c1=O` (stereo not drawn) [ITRACONAZOLE], the zone of inhibition at 8 µg/disc stood at 30 mm in assay [15] and 16 mm in assay [16]. For the same compound, the MIC came to 18.7 µg/mL (≈ 26.5 µM) in assay [2] and 1.8 µg/mL (≈ 2.55 µM) in [6].

The values above are taken from ChEMBL document CHEMBL1142068, “Reduced susceptibility to polyenes associated with a missense mutation in the ERG6 gene in a clinical isolate of Candida glabrata with pseudohyphal growth” (2007).
